According to ChEMBL document CHEMBL2434904, “Novel N-methylsulfonamide and retro-N-methylsulfonamide derivatives as 17β-hydroxysteroid dehydrogenase type 2 (17β-HSD2) inhibitors with good ADME-related physicochemical parameters” (Eur J Med Chem, 2013):

Assays:
[1] = Partition coefficient, log P of the compound; assay type: physicochemical; conditions: octanol/water
Procedure, shortened: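 Experimental log P was measured on a SiriusT3 instrument. Calculated log P came from the GALAS method, which predicts from structurally similar molecules with known experimental data.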

[2] = organism: Homo sapiens; assay: Selectivity factor, ratio of IC50 for human placenta 17beta-HSD1 cytosolic fraction to IC50 for human placenta 17beta-HSD2 microsomal fraction
Procedure, shortened: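 Selectivity factor is IC50(17β-HSD1, placental cytosolic, E1/NADH assay) divided by IC50(17β-HSD2, placental microsomal, E2/NAD⁺ assay). Both come from radiolabeled-substrate conversion assays at 37 °C with 500 nM substrate.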

[3] = target: T1, 17-beta-hydroxysteroid dehydrogenase type 2 (Homo sapiens) (UniProt P37059); assay: Inhibition of human placenta 17beta-HSD2 microsomal fraction using unlabeled, [2,4,6,7-3H]-estradiol as substrate at 1 uM after 20 mins by HPLC analysis in presence of NAD+ relative to control
T1 sequence (whole entry): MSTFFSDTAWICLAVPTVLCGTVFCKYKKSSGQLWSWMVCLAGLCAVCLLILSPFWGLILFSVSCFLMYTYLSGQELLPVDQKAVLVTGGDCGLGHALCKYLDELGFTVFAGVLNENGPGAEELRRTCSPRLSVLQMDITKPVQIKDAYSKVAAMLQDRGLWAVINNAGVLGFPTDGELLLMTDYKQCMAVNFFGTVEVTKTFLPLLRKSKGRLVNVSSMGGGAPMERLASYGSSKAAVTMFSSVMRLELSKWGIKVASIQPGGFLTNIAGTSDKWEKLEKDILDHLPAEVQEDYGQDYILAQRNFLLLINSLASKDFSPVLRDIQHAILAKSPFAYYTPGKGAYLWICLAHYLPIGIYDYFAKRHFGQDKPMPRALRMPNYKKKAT
Procedure, shortened: (§1)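 17β-HSD2 came from the human placental microsomal pellet after fractional centrifugation at 1000, 10,000 and 150,000 g. It was incubated at 37 °C with NAD⁺ and inhibitor in 50 mM phosphate buffer with 20% glycerol, 1 mM EDTA and 1% DMSO final. Unlabeled plus [³H]-E2 (500 nM final) was added, and the reaction was stopped with HgCl₂ after 20 min. After ether extraction, radio-flow detection gave % conversion = E1/(E1+E2). At least three independent experiments were run.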

[4] = target: T2, 17-beta-hydroxysteroid dehydrogenase type 2 (Homo sapiens, UniProt P37059); assay: Inhibition of human placenta 17beta-HSD2 microsomal fraction using unlabeled, [2,4,6,7-3H]-estradiol as substrate after 20 mins by HPLC analysis in presence of NAD+; procedure, shortened: as §1
T2 sequence (P37059 whole entry): T1 sequence (whole entry)

[5] = target: T3, 17-beta-hydroxysteroid dehydrogenase type 1 (Homo sapiens, UniProt P14061); assay: Inhibition of human placenta 17beta-HSD1 cytosolic fraction using unlabeled, [2,4,6,7-3H]-estrone as substrate after 10 mins by HPLC analysis in presence of NADH
T3 sequence (P14061 whole entry): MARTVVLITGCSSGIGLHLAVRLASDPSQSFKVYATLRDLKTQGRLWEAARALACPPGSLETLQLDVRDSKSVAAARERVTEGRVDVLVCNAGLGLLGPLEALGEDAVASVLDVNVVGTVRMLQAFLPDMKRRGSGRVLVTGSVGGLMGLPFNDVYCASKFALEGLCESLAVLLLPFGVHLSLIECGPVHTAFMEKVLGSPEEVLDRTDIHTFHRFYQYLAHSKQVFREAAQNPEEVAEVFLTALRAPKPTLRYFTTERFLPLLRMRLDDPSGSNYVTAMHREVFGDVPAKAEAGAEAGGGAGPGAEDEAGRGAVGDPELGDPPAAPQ

[6] = target: T4, 17-beta-hydroxysteroid dehydrogenase type 1 (Homo sapiens) (UniProt P14061); assay: Inhibition of human placenta 17beta-HSD1 cytosolic fraction using unlabeled, [2,4,6,7-3H]-estrone as substrate at 1 uM after 10 mins by HPLC analysis in presence of NADH relative to control
T4 sequence (whole entry): T3 sequence (P14061 whole entry)

[7] = target: T2, 17-beta-hydroxysteroid dehydrogenase type 2; assay: Inhibition of 17beta-HSD2 (unknown origin)

CN(c1cccc(O)c1)S(=O)(=O)c1cccc(-c2cccc(O)c2)c1
logP [1]: 4.34 | Ratio IC50 [2]: 2 | inhibition [3]: 68% | IC50 [4]: 540 nM | IC50 [5]: 1310 nM | inhibition [6]: 42%

CN1C(=O)C[C@@H](c2ccccc2F)[C@@H]1[C@@H](O)c1cccc(-c2ccccc2)c1
IC50 [7]: 420 nM

COc1cccc(-c2cccc(C(=O)N(C)c3cccc(OC)c3)c2)c1
Ratio IC50 [2]: > 115 | IC50 [5]: > 60000 nM

CN(c1cccc(-c2cccc(O)c2)c1)S(=O)(=O)c1cccc(O)c1
logP [1]: 4.08 | Ratio IC50 [2]: 3 | inhibition [3]: 88% | IC50 [4]: 159 nM | IC50 [5]: 427 nM | inhibition [6]: 68%

COc1ccc(-c2cccc(C(=O)N(C)Cc3cccc(OC)c3)c2)cc1
inhibition [6]: 3%

CN(c1ccc(-c2cccc(O)c2)cc1)S(=O)(=O)c1cccc(O)c1
logP [1]: 3.72 | Ratio IC50 [2]: 6 | inhibition [3]: 66% | IC50 [4]: 511 nM | IC50 [5]: 3280 nM | inhibition [6]: 22%

CN1C(=O)C[C@@H](c2ccccc2F)[C@@H]1[C@@H](O)c1ccc(-c2ccccc2)cc1
IC50 [7]: 1020 nM
